Laboratory results taken from ChEMBL document CHEMBL1138564, “Microwave-induced synthesis and anti-microbial activities of 7,10,11,12-tetrahydrobenzo[c]acridin-8(9H)-one derivatives” (2009).
≈ marks a conversion by molar mass, not a printed value. Calls of active or inactive are those of the source. No cut-off for these calls is given here.

Tests used:
Type in all cases: functional
[1] = tested on: Escherichia coli; test: Antimicrobial activity against Escherichia coli NCIM 2065 at 1000 ug/disk after 24 hrs by disk diffusion method; settings: NCIM 2065, 24 h, read-out: DIZ
Summary of the method: (§1)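 Disc diffusion on Mueller–Hinton agar. 100 µl of bacterial suspension at 10⁸ CFU/ml is spread on the plate. Discs carry test compounds at two loadings, dissolved in DMSO; DMSO alone serves as negative control. Ofloxacin disc is the positive reference. Plates are incubated at 37 °C for 24 h, and the inhibition zone diameter is measured.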

[2] = tested on: Bacillus subtilis; test: Antimicrobial activity against Bacillus subtilis NCIM 2063 at 500 ug/disk after 24 hrs by disk diffusion method; settings: NCIM 2063, 24 h, read-out: DIZ; summary of the method: as §1
[3] = tested on: Bacillus subtilis; test: Antimicrobial activity against Bacillus subtilis NCIM 2063 at 1000 ug/disk after 24 hrs by disk diffusion method; settings: NCIM 2063, 24 h, read-out: DIZ; summary of the method: as §1
[4] = tested on: Bacillus cereus; test: Antimicrobial activity against Bacillus cereus NCIM 2155 at 500 ug/disk after 24 hrs by disk diffusion method; summary of the method: as §1
[5] = tested on: Bacillus cereus; test: Antimicrobial activity against Bacillus cereus NCIM 2155 at 1000 ug/disk after 24 hrs by disk diffusion method; summary of the method: as §1
[6] = tested on: Aliivibrio fischeri; test: Antimicrobial activity against Vibrio fischeri NCIM 2154 at 500 ug/disk after 24 hrs by disk diffusion method; settings: NCIM 2154, 24 h, read-out: DIZ
Summary of the method: (§2)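 Disc diffusion. 100 µl of bacterial suspension at 10⁸ CFU/ml was spread on Mueller–Hinton agar. Discs loaded with test compound dissolved in DMSO were placed on the lawn, with a DMSO-only disc as negative control. Plates were incubated at 37 °C for 24 h, and the inhibition zone diameter was measured.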

[7] = tested on: Rhodococcus corynebacterioides; test: Antimicrobial activity against Corynebacterium rubrum NCIM 2252 at 500 ug/disk after 24 hrs by disk diffusion method; settings: Rhodococcoides corynebacterioides, NCIM 2252, 24 h; read-out: DIZ; summary of the method: as §1
[8] = tested on: Salmonella typhimurium; test: Antimicrobial activity against Salmonella Typhimurium NCIM 2501 at 1000 ug/disk after 24 hrs by disk diffusion method; summary of the method: as §2
[9] = tested on: Salmonella typhimurium; test: Antimicrobial activity against Salmonella Typhimurium NCIM 2501 at 500 ug/disk after 24 hrs by disk diffusion method; summary of the method: as §2
[10] = tested on: Rhodococcus corynebacterioides; test: Antimicrobial activity against Corynebacterium rubrum NCIM 2252 at 1000 ug/disk after 24 hrs by disk diffusion method; settings: Rhodococcoides corynebacterioides, NCIM 2252, 24 h; read-out: DIZ; summary of the method: as §1
[11] = tested on: Staphylococcus; test: Antimicrobial activity against Staphylococcus albus NCIM 2178 at 500 ug/disk after 24 hrs by disk diffusion method; summary of the method: as §2
[12] = tested on: Staphylococcus; test: Antimicrobial activity against Staphylococcus albus NCIM 2178 at 1000 ug/disk after 24 hrs by disk diffusion method; summary of the method: as §2
[13] = tested on: Proteus vulgaris; test: Antimicrobial activity against Proteus vulgaris NCIM 2027 at 500 ug/disk after 24 hrs by disk diffusion method; summary of the method: as §1
[14] = tested on: Proteus vulgaris; test: Antimicrobial activity against Proteus vulgaris NCIM 2027 at 1000 ug/disk after 24 hrs by disk diffusion method; summary of the method: as §1
[15] = tested on: Aspergillus flavus; test: Antimicrobial activity against Aspergillus flavus NCIM 902 at 500 ug/disk after 72 hrs by disk diffusion method; settings: NCIM 902, 72 h, read-out: DIZ
Summary of the method: (§3)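 Disc diffusion on Sabouraud's dextrose agar. 100 µl of fungal suspension at 10⁶ CFU/ml is spread on the plate. Discs carry test compounds at two loadings in DMSO; DMSO alone is the negative control. Clotrimazole disc is the positive reference. Plates are incubated at 27 °C for 72 h, and the zone of inhibition diameter is measured.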

[16] = tested on: Aspergillus flavus; test: Antimicrobial activity against Aspergillus flavus NCIM 902 at 1000 ug/disk after 72 hrs by disk diffusion method; settings: NCIM 902, 72 h, read-out: DIZ; summary of the method: as §3
[17] = tested on: Rhodotorula mucilaginosa; test: Antimicrobial activity against Rhodotorula rubra NCIM 3174 at 500 ug/disk after 72 hrs by disk diffusion method; settings: NCIM 3174, 72 h, read-out: DIZ
Summary of the method: (§4)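 Fungal disc diffusion. 100 µl of suspension at 10⁶ CFU/ml was spread on Sabouraud's dextrose agar. Discs carrying test compound in DMSO were applied, with a DMSO-only disc as negative control. Plates were incubated at 27 °C for 72 h, and the zone of inhibition diameter was measured.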

[18] = tested on: Rhodotorula mucilaginosa; test: Antimicrobial activity against Rhodotorula rubra NCIM 3174 at 1000 ug/disk after 72 hrs by disk diffusion method; settings: NCIM 3174, 72 h, read-out: DIZ; summary of the method: as §4
[19] = tested on: Aspergillus fumigatus; test: Antimicrobial activity against Aspergillus fumigatus NCIM 902 at 500 ug/disk after 72 hrs by disk diffusion method; summary of the method: as §3
[20] = tested on: Aspergillus parasiticus; test: Antimicrobial activity against Aspergillus parasiticus NCIM 904 at 1000 ug/disk after 72 hrs by disk diffusion method; settings: NCIM 904, 72 h, read-out: DIZ; summary of the method: as §3
[21] = tested on: Penicillium chrysogenum; test: Antimicrobial activity against Penicillium chrysogenum NCIM 707 at 500 ug/disk after 72 hrs by disk diffusion method; summary of the method: as §3
[22] = tested on: Lipomyces lipofer; test: Antimicrobial activity against Lipomyces lipofer NCIM 3252 at 1000 ug/disk after 72 hrs by disk diffusion method; summary of the method: as §3
[23] = tested on: Klebsiella aerogenes; test: Antimicrobial activity against Klebsiella aerogenes NCIM 2239 at 500 ug/disk after 24 hrs by disk diffusion method; summary of the method: as §1
[24] = tested on: Pseudomonas aeruginosa; test: Antimicrobial activity against Pseudomonas aeruginosa NCIM 2200 at 1000 ug/disk after 24 hrs by disk diffusion method; summary of the method: as §1
[25] = tested on: Pseudomonas aeruginosa; test: Antimicrobial activity against Pseudomonas aeruginosa NCIM 2200 at 500 ug/disk after 24 hrs by disk diffusion method; summary of the method: as §2
[26] = tested on: Aspergillus flavus; test: Antimicrobial activity against Aspergillus flavus NCIM 902 after 72 hrs by serial dilution method; settings: NCIM 535, 72 h, in the assay text read “NCIM 535” for “NCIM 902”
Summary of the method: (§5)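 MIC by broth dilution in Sabouraud's dextrose broth, only for fungi sensitive in disc diffusion. Two-fold serial dilutions of compounds are made in 1 ml broth per tube, range 3.9 to 1000. Inoculated tubes are incubated at 27 °C for 72 h.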

[27] = tested on: Rhodotorula mucilaginosa; test: Antimicrobial activity against Rhodotorula rubra NCIM 3174 after 72 hrs by serial dilution method; settings: NCIM 3174, 72 h
Summary of the method: (§6)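 MIC by broth dilution in Sabouraud's dextrose broth, run only on fungi found sensitive in the disc assay. Twofold serial dilutions were made in 1 ml broth per tube, covering 3.9 to 1000. Inoculated tubes were incubated at 27 °C for 72 h.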

[28] = tested on: Aspergillus parasiticus; test: Antimicrobial activity against Aspergillus parasiticus NCIM 904 after 72 hrs by serial dilution method; settings: NCIM 904, 72 h; summary of the method: as §5
[29] = tested on: Trichoderma viride; test: Antimicrobial activity against Trichoderma viride NCIM 1195 after 72 hrs by serial dilution method; settings: NCIM 1195, 72 h; summary of the method: as §6
[30] = tested on: Trichoderma viride; test: Antimicrobial activity against Trichoderma viride NCIM 1195 at 1000 ug/disk after 72 hrs by disk diffusion method; settings: NCIM 1195, 72 h, read-out: DIZ; summary of the method: as §4
[31] = tested on: Escherichia coli; test: Antimicrobial activity against Escherichia coli NCIM 2065 after 24 hrs by serial dilution method; settings: NCIM 2065, 24 h
Summary of the method: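 Broth dilution MIC in nutrient broth, run only for organisms found sensitive in disc diffusion. Compounds are two-fold serially diluted in 1 ml sterile broth per tube, spanning 3.9 to 1000. Inoculated tubes are incubated at 37 °C for 24 h.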

[32] = tested on: Aliivibrio fischeri; test: Antimicrobial activity against Vibrio fischeri NCIM 2154 after 24 hrs by serial dilution method; settings: NCIM 2154, 24 h
[33] = Salmonella enterica subsp. enterica serovar Typhimurium
[34] = Salmonella enterica, NCIM 2501, 24 h, read-out: DIZ

MIC [26]	MIC [27]	MIC [28]	MIC [29]	MIC [31]	SMILES	zone of inhibition at 1000 µg/disc [1]	zone of inhibition at 500 µg/disc [2]	zone of inhibition at 1000 µg/disc [3]	zone of inhibition at 500 µg/disc [6]	zone of inhibition at 500 µg/disc [7]	zone of inhibition at 1000 µg/disc [10]	zone of inhibition at 500 µg/disc [15]	zone of inhibition at 1000 µg/disc [16]	zone of inhibition at 500 µg/disc [17]	zone of inhibition at 1000 µg/disc [18]	zone of inhibition at 1000 µg/disc [20]	zone of inhibition at 1000 µg/disc [30]	MIC [32]	also measured
62.5 µg/mL (≈ 174 µM)	3.9 µg/mL (≈ 10.8 µM)	62.5 µg/mL (≈ 174 µM)	62.5 µg/mL (≈ 174 µM)	125 µg/mL (≈ 347 µM)	O=C1CCCC2=C1C(c1ccccc1Cl)c1ccc3ccccc3c1N2 (centres undefined)	8 mm	7 mm	10 mm	7 mm	7 mm	8 mm	7 mm	9 mm	13 mm	16 mm	10 mm	10 mm	125 µg/mL (≈ 347 µM)	diameter of the inhibition zone (DIZ) [4]: inactive; diameter of the inhibition zone (DIZ) [5]: inactive; diameter of the inhibition zone (DIZ) [8, 33]: inactive; diameter of the inhibition zone (DIZ) [9, 33]: inactive; diameter of the inhibition zone (DIZ) [11]: inactive; diameter of the inhibition zone (DIZ) [12]: inactive; diameter of the inhibition zone (DIZ) [13]: inactive; diameter of the inhibition zone (DIZ) [14]: inactive; diameter of the inhibition zone (DIZ) [19]: inactive; diameter of the inhibition zone (DIZ) [21]: inactive; diameter of the inhibition zone (DIZ) [22]: inactive; diameter of the inhibition zone (DIZ) [23]: inactive; diameter of the inhibition zone (DIZ) [24]: inactive; diameter of the inhibition zone (DIZ) [25]: inactive
15.6 µg/mL (≈ 39.2 µM)	7.8 µg/mL (≈ 19.6 µM)	3.9 µg/mL (≈ 9.79 µM)	31.2 µg/mL (≈ 78.3 µM)	3.9 µg/mL (≈ 9.79 µM)	CC1(C)CC(=O)C2=C(C1)Nc1c(ccc3ccccc13)C2c1cccc([N+](=O)[O-])c1 (centres undefined)	15 mm	9 mm	11 mm	7 mm	8 mm	9 mm	9 mm	13 mm	10 mm	15 mm	16 mm	12 mm	62.5 µg/mL (≈ 157 µM)	zone of inhibition at 500 µg/disc ([4]; NCIM 2155, 24 h, read-out: DIZ): 10 mm; zone of inhibition at 1000 µg/disc ([5]; NCIM 2155, 24 h, read-out: DIZ): 13 mm; zone of inhibition at 1000 µg/disc [8, 34]: 13 mm; zone of inhibition at 500 µg/disc [9, 34]: 10 mm; zone of inhibition at 500 µg/disc ([11]; NCIM 2178, 24 h, read-out: DIZ): 7 mm; zone of inhibition at 1000 µg/disc ([12]; NCIM 2178, 24 h, read-out: DIZ): 9 mm; zone of inhibition at 500 µg/disc ([13]; NCIM 2027, 24 h, read-out: DIZ): 7 mm; zone of inhibition at 1000 µg/disc ([14]; NCIM 2027, 24 h, read-out: DIZ): 9 mm; zone of inhibition at 500 µg/disc ([19]; NCIM 902, 72 h, read-out: DIZ): 8 mm; zone of inhibition at 500 µg/disc ([21]; NCIM 707, 72 h, read-out: DIZ): 8 mm; zone of inhibition at 1000 µg/disc ([22]; NCIM 3252, 72 h, read-out: DIZ): 11 mm; zone of inhibition at 500 µg/disc ([23]; NCIM 2239, 24 h, read-out: DIZ): 8 mm; zone of inhibition at 1000 µg/disc ([24]; NCIM 2200, 24 h, read-out: DIZ): 8 mm; zone of inhibition at 500 µg/disc ([25]; NCIM 2200, 24 h, read-out: DIZ): 7 mm
